Tests used:
Type in all cases: functional
[1] = molecular target: Sodium-dependent serotonin transporter (Rattus norvegicus) (UniProt P31652); assay: (§1) Serotonin neuronal reuptake blocking activity was determined by the antagonism of the head twitch response induced by treatment of rats; parameters: concentration or dose not given beside the values
How it was run: (§2)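 Female Sprague-Dawley rats (150-250 g) dosed ip with compound (1% methylcellulose vehicle, dose as base weight), then p-chloromethamphetamine 6.0 mg/kg ip 1 h later; head twitches observed 30 min after PCMA; scored as rats not twitching; usually six rats per dose; ED50 = dose antagonizing PCMA head twitch in 50% of animals, with 95% confidence limits.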

[2] = molecular target: T1, Serotonin (5-HT) receptor (Rattus norvegicus) (UniProt P35563+P35365+P32305+P31388+Q9JJ16+P28564+P30994+Q62758+P08909+P14842+P30940+P35364+P19327+P28565); assay: (§3) Ability to elicit head twitches in rats (a serotonin mimetic response); parameters: concentration or dose not given beside the values
How it was run: (§4)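 Female Sprague-Dawley rats (150-250 g), compound given ip in 1% methylcellulose vehicle, dose as base weight; quantal scoring of rats showing at least one head twitch during a 2-min observation beginning 30 min after dosing; usually six rats per dose level; vehicle controls run.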

[3] = molecular target: Sodium-dependent serotonin transporter (Rattus norvegicus) (UniProt P31652); assay: as §1; parameters: concentration or dose not given beside the values; how it was run: as §2; remark: listed apart in the source
[4] = molecular target: Sodium-dependent serotonin transporter (Rattus norvegicus) (UniProt P31652); assay: Serotonin neuronal reuptake blocking activity was determined by the antagonism of the head twitch response induced in rats; parameters: concentration or dose not given beside the values; how it was run: as §2
[5] = molecular target: T1, Serotonin (5-HT) receptor (Rattus norvegicus); assay: as §3; parameters: concentration or dose not given beside the values; how it was run: as §4; remark: listed apart in the source
[6] = molecular target: T1, Serotonin (5-HT) receptor (Rattus norvegicus); assay: as §3; parameters: concentration or dose not given beside the values; how it was run: as §4; remark: listed apart in the source
Rattus norvegicus [7] = assay: Ability to elicit head twitches in rats a response characteristic of a serotonin mimetic action in the central nervous system was measured after 0.67 mg/kg of ip administration; conditions: route intraperitoneal; how it was run: as §4
Rattus norvegicus [8] = assay: Serotonin neuronal reuptake blocking activity was determined by the antagonism of the head twitch response induced by treatment of rats with p-chloromethamphetamine (PCMA) after 0.67 mg/kg of ip administration; conditions: route intraperitoneal; how it was run: as §2
Rattus norvegicus [9] = assay: Serotonin neuronal reuptake blocking activity was determined by the antagonism of the head twitch response induced by treatment of rats with p-chloromethamphetamine (PCMA) after 2 mg/kg of ip administration; conditions: route intraperitoneal; how it was run: as §2
Rattus norvegicus [10] = assay: Serotonin neuronal reuptake blocking activity was determined by the antagonism of the head twitch response induced in rats with p-chloromethamphetamine (PCMA) after 6 mg/kg of ip administration; conditions: route intraperitoneal; how it was run: as §2
Rattus norvegicus [11] = assay: Ability to elicit head twitches in rats a response characteristic of a serotonin mimetic action in the central nervous system after 6 mg/kg of ip administration; conditions: route intraperitoneal; how it was run: as §4
Rattus norvegicus [12] = assay: Ability to elicit head twitches in rats a response characteristic of a serotonin mimetic action in the central nervous system was measured after 2 mg/kg of ip administration; conditions: route intraperitoneal; how it was run: as §4
Rattus norvegicus [13] = assay: Ability to elicit head twitches in rats a response characteristic of a serotonin mimetic action in the central nervous system was measured after 1 mg/kg of ip administration; 5/36; conditions: route intraperitoneal; how it was run: as §4
Rattus norvegicus [14] = assay: Serotonin neuronal reuptake blocking activity was determined by the antagonism of the head twitch response induced in rats with p-chloromethamphetamine (PCMA) after 9 mg/kg of ip administration; 24/36; conditions: route intraperitoneal; how it was run: as §2
Rattus norvegicus [15] = assay: Ability to elicit head twitches in rats a response characteristic of a serotonin mimetic action in the central nervous system was measured after 3 mg/kg of ip administration; 11/36; conditions: route intraperitoneal; how it was run: as §4
Rattus norvegicus [16] = assay: Serotonin neuronal reuptake blocking activity was determined by the antagonism of the head twitch response induced by treatment of rats with p-chloromethamphetamine (PCMA) after 1.0 mg/kg of ip administration; 5/36; conditions: route intraperitoneal; how it was run: as §2
Rattus norvegicus [17] = assay: Serotonin neuronal reuptake blocking activity was determined by the antagonism of the head twitch response induced by treatment of rats with p-chloromethamphetamine (PCMA) after 3 mg/kg of ip administration; 13/36; conditions: route intraperitoneal; how it was run: as §2
Rattus norvegicus [18] = assay: Ability to elicit head twitches in rats a response characteristic of a serotonin mimetic action in the central nervous system after 6.0 mg/kg of ip administration; conditions: route intraperitoneal; how it was run: as §4
Rattus norvegicus [19] = assay: Serotonin neuronal reuptake blocking activity was determined by the antagonism of the head twitch response induced in rats with p-chloromethamphetamine (PCMA) after 6.0 mg/kg of ip administration; conditions: route intraperitoneal; how it was run: as §2
Rattus norvegicus [20] = assay: Ability to elicit head twitches in rats a response characteristic of a serotonin mimetic action in the central nervous system was measured after 2.0 mg/kg of ip administration; conditions: route intraperitoneal; how it was run: as §4
Rattus norvegicus [21] = assay: Serotonin neuronal reuptake blocking activity was determined by the antagonism of the head twitch response induced in rats with p-chloromethamphetamine (PCMA) after 9 mg/kg of ip administration; conditions: route intraperitoneal; how it was run: as §2
Rattus norvegicus [22] = assay: Ability to elicit head twitches in rats a response characteristic of a serotonin mimetic action in the central nervous system was measured after 3 mg/kg of ip administration; conditions: route intraperitoneal; how it was run: as §4
Rattus norvegicus [23] = assay: Serotonin neuronal reuptake blocking activity was determined by the antagonism of the head twitch response induced by treatment of rats with p-chloromethamphetamine (PCMA) after 3 mg/kg of ip administration; conditions: route intraperitoneal; how it was run: as §2
Rattus norvegicus [24] = assay: Ability to elicit head twitches in rats a response characteristic of a serotonin mimetic action in the central nervous system after 9 mg/kg of ip administration; conditions: route intraperitoneal; how it was run: as §4
Rattus norvegicus [25] = assay: Serotonin neuronal reuptake blocking activity was determined by the antagonism of the head twitch response induced by treatment of rats with p-chloromethamphetamine (PCMA) after 1 mg/kg of ip administration; conditions: route intraperitoneal; how it was run: as §2
Rattus norvegicus [26] = assay: Ability to elicit head twitches in rats a response characteristic of a serotonin mimetic action in the central nervous system was measured after 1.0 mg/kg of ip administration; conditions: route intraperitoneal; how it was run: as §4
Rattus norvegicus [27] = assay: Serotonin neuronal reuptake blocking activity was determined by the antagonism of the head twitch response induced by treatment of rats with p-chloromethamphetamine (PCMA) after 1.0 mg/kg of ip administration; conditions: route intraperitoneal; how it was run: as §2
Rattus norvegicus [28] = assay: Serotonin neuronal reuptake blocking activity was determined by the antagonism of the head twitch response induced in rats with p-chloromethamphetamine (PCMA) after 40 mg/kg of ip administration; conditions: route intraperitoneal
How it was run: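 Female Sprague-Dawley rats (150-250 g) dosed ip with compound in 1% methylcellulose vehicle. p-Chloromethamphetamine 6.0 mg/kg ip was given 1 h later, and head movements were observed 30 min after that. Scored as number of rats not showing head twitches. Six rats per dose unless otherwise noted. Doses expressed as base weight.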

Rattus norvegicus [29] = assay: Ability to elicit head twitches in rats a response characteristic of a serotonin mimetic action in the central nervous system was measured after 1 mg/kg of ip administration; conditions: route intraperitoneal; how it was run: as §4

Sodium-dependent serotonin transporter (Rattus norvegicus), sequence (P31652 whole entry): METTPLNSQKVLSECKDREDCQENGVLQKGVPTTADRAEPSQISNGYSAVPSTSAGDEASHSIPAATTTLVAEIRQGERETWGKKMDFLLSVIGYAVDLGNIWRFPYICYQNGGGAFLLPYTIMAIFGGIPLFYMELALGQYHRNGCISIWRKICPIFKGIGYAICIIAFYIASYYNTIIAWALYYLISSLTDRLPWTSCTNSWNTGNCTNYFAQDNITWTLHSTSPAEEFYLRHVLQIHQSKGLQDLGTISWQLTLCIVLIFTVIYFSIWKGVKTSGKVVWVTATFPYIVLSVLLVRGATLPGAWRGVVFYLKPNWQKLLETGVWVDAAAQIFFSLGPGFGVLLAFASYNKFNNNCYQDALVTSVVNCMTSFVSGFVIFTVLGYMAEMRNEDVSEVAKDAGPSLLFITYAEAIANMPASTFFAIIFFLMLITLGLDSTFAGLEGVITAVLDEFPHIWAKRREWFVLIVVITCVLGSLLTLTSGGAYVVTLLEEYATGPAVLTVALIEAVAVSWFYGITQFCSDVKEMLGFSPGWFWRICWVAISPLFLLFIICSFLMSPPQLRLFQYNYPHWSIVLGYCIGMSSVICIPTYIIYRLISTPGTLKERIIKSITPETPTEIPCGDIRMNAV

Structure (SMILES)	PCMA antagonism [1]	Activity [2]	PCMA antagonism [3]	PCMA antagonism [4]	Activity [5]	Activity [6]	further results
O=C(O)C1CN(c2cnc3ccccc3n2)CCN1 (stereo not drawn)	0	0	0	0	1	2	–
CS(=O)(=O)c1ccc2nc(N3CCNCC3)cnc2c1	–	–	–	–	–	–	Activity (Rattus norvegicus [7]): 0; PCMA antagonism (Rattus norvegicus [8]): 2; PCMA antagonism (Rattus norvegicus [9]): 0; PCMA antagonism (Rattus norvegicus [10]): 0; Activity (Rattus norvegicus [11]): 2; Activity (Rattus norvegicus [12]): 1
Nc1nc2ccccc2nc1N1CCNCC1	1	6	1	0	3	2	–
CC(=O)N1CCN(c2cnc3cc(Cl)ccc3n2)CC1	1	1	0	0	2	2	–
N#Cc1ccc2nc(N3CCNCC3)cnc2c1	–	–	–	–	–	–	Activity (Rattus norvegicus [13]): 5; PCMA antagonism (Rattus norvegicus [14]): 24; Activity (Rattus norvegicus [15]): 11; PCMA antagonism (Rattus norvegicus [16]): 5; PCMA antagonism (Rattus norvegicus [17]): 13
Brc1ccc2nc(N3CCNCC3)cnc2c1.Cl	–	–	–	–	–	–	Activity (Rattus norvegicus [7]): 0; PCMA antagonism (Rattus norvegicus [8]): 2; PCMA antagonism (Rattus norvegicus [9]): 3; PCMA antagonism (Rattus norvegicus [10]): 2; Activity (Rattus norvegicus [11]): 2; Activity (Rattus norvegicus [12]): 4
O=[N+]([O-])c1ccc2nc(N3CCNCC3)cnc2c1	6	2	5	5	2	4	–
Cl.O=[N+]([O-])c1ccc2ncc(N3CCNCC3)nc2c1	–	–	–	–	–	–	Activity (Rattus norvegicus [7]): 1; PCMA antagonism (Rattus norvegicus [8]): 2; Activity (Rattus norvegicus [18]): 0; PCMA antagonism (Rattus norvegicus [9]): 5; PCMA antagonism (Rattus norvegicus [19]): 4; Activity (Rattus norvegicus [20]): 0
Fc1ccc2nc(N3CCNCC3)cnc2c1	2	–	2	4	–	–	Activity (Rattus norvegicus [7]): 4; Activity (Rattus norvegicus [11]): 5; Activity (Rattus norvegicus [12]): 4
COc1ccc2ncc(N3CCNCC3)nc2c1	–	–	–	–	–	–	Activity (Rattus norvegicus [7]): 1; Activity (Rattus norvegicus [11]): 6; Activity (Rattus norvegicus [12]): 5
CN1CCN(c2cnc3cc(Cl)ccc3n2)CC1.Cl	–	–	–	–	–	–	PCMA antagonism (Rattus norvegicus [21]): 4; Activity (Rattus norvegicus [22]): 1; PCMA antagonism (Rattus norvegicus [23]): 2; Activity (Rattus norvegicus [24]): 1; PCMA antagonism (Rattus norvegicus [25]): 2; Activity (Rattus norvegicus [26]): 0
Clc1ccc2ncc(N3CCNCC3)nc2c1	–	–	–	–	–	–	PCMA antagonism (Rattus norvegicus [21]): 5; PCMA antagonism (Rattus norvegicus [27]): 1; Activity (Rattus norvegicus [22]): 1; PCMA antagonism (Rattus norvegicus [23]): 3; Activity (Rattus norvegicus [24]): 3; Activity (Rattus norvegicus [26]): 0
CN1CCN(c2nc3ccc(S(N)(=O)=O)cc3nc2Cl)CC1	2	4	2	2	1	3	–
Cl.FC(F)(F)c1ccc2nc(N3CCNCC3)c(Sc3ccccc3)nc2c1	0	0	1	–	2	2	PCMA antagonism (Rattus norvegicus [28]): 0
Cl.ON1CCN(c2cnc3ccccc3n2)CC1	–	–	–	–	–	–	Activity (Rattus norvegicus [22]): 2; Activity (Rattus norvegicus [24]): 4; Activity (Rattus norvegicus [29]): 2
Clc1ccc2nc(N3CCNCC3)c(Sc3ccccc3)nc2c1	2	0	1	1	1	1	–
Oc1nc2ccccc2nc1N1CCNCC1	–	0	–	1	6	2	–

From ChEMBL document CHEMBL1121884, “Piperazinylquinoxalines with central serotoninmimetic activity” (1981)
